Assay results as given in ChEMBL document CHEMBL1811802, “Synthesis and significant cytostatic activity of 7-hetaryl-7-deazaadenosines” (J Med Chem, 2011).

Experiments:
[1] = Inhibition of RNA polymerase 2 in human HeLaScribe nuclear extracts after 1 hr; conditions: read-out: IC50
How it was run: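 HeLaScribe nuclear extract transcription with CMV(+) template DNA, 3 mM MgCl2, 400 μM CTP/GTP/UTP, 25 μM [33P]ATP. Inhibitor preincubated 5 min at 30 °C, then 1 h at 30 °C. Products run on 6% urea–polyacrylamide gel; full-length transcript quantified; IC50 is 50% product decrease.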

[2] = system: BT-549; experiment: Cytostatic activity against human BT549 cells after 5 days by SRB assay; type: functional; conditions: BT-549, 120 h
How it was run: (§1)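 Cells seeded per line density, overnight at 37 °C; day-zero plate TCA-fixed. 5-fold serial dilutions added, 5-day incubation; TCA fixation, 0.057% SRB in 1% acetic acid 30 min, dye dissolved in 10 mM Tris pH 10.5, A500. Growth relative to day-zero and untreated; GIC50 from sigmoidal dose–response fit; mean of two independent experiments.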

[3] = system: MDA-MB-231; experiment: Cytotoxicity against human MDA-MB-231 cells after 3 days by MTT assay; type: functional, cell-based; conditions: MDA-MB-231, 72 h
[4] = Cytotoxicity against human U87MG cells after 3 days by MTT assay; type: functional, cell-based, U-87MG ATCC; conditions: U-87 MG, 72 h
[5] = system: EL4; experiment: Cytotoxicity against mouse EL4 cells after 3 days by MTT assay; type: functional, cell-based; conditions: EL4, 72 h
[6] = system: BJ; experiment: Cytotoxicity against human BJ cells after 3 days by MTT assay; type: cell-based; conditions: 72 h
[7] = system: HeLa; experiment: Cytotoxicity against human HeLa cells after 3 days by MTT assay; type: functional, cell-based; conditions: 72 h
[8] = system: HPAC; experiment: Cytotoxicity against human HPAC cells after 3 days by MTT assay; type: functional, cell-based; conditions: 72 h
[9] = molecular target: Adenosine kinase (Homo sapiens, UniProt P55263); experiment: Inhibition of human ADK using [3H]-adenosine by scintillation counting
[10] = system: PC-3; experiment: Cytotoxicity against human PC3 cells after 3 days by MTT assay; type: functional, cell-based; conditions: PC-3, 72 h
[11] = system: MCF7; experiment: Cytotoxicity against human MCF7 cells after 3 days by MTT assay; type: functional, cell-based; conditions: MCF7, 72 h
[12] = system: CT26; experiment: Cytotoxicity against mouse CT26 cells after 3 days by MTT assay; type: functional, cell-based; conditions: CT26, 72 h
[13] = Cytostatic activity against human Hs578 cells after 5 days by SRB assay; type: functional; conditions: Hs578, 120 h; how it was run: as §1
[14] = system: HCT-116; experiment: Cytostatic activity against human HCT116 cells after 5 days by SRB assay; type: functional; conditions: HCT-116, 120 h; how it was run: as §1
[15] = system: MAT-Ly-Lu; experiment: Cytotoxicity against rat MAT-LyLu cells after 3 days by MTT assay; type: functional, cell-based; conditions: 72 h
[16] = system: HCT-116; experiment: Cytotoxicity against human HCT116 cells after 3 days by MTT assay; type: functional, cell-based; conditions: HCT-116, 72 h
[17] = Cytotoxicity against human CEM-DNR-bulk cells after 3 days by MTT assay; type: functional, cell-based; conditions: 72 h
[18] = system: CCRF-CEM; experiment: Cytotoxicity against human CCRF-CEM cells after 3 days by XTT assay; type: functional, cell-based; conditions: 72 h
How it was run: (§2)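 Suspension-grown cell lines, 3-day compound incubation; viability read by XTT metabolic assay; IC50 averaged from four independent experiments.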

[19] = system: SK-OV-3; experiment: Cytotoxicity against human SKOV3 cells after 3 days by MTT assay; type: functional, cell-based; conditions: SK-OV-3, 72 h
[20] = system: C6; experiment: Cytotoxicity against rat C6 cells after 3 days by MTT assay; type: functional, cell-based; conditions: C6, 72 h
[21] = system: HT-29; experiment: Cytotoxicity against human HT-29 cells after 3 days by MTT assay; type: functional, cell-based; conditions: HT-29, 72 h
[22] = Cytotoxicity against human MES-SA cells after 3 days by MTT assay; type: functional, cell-based; conditions: 72 h
[23] = system: NCI-H23; experiment: Cytostatic activity against human NCI-H23 cells after 5 days by SRB assay; type: functional; conditions: NCI-H23, 120 h; how it was run: as §1
[24] = Cytotoxicity against human HeLaS3 cells after 3 days by XTT assay; type: functional, cell-based; conditions: HeLa S3, 72 h; how it was run: as §2
[25] = system: A549; experiment: Cytostatic activity against human A549 cells after 5 days by SRB assay; type: functional; conditions: A549, 120 h; how it was run: as §1
[26] = system: K562; experiment: Cytotoxicity against human K562 cells after 3 days by MTT assay; type: functional, cell-based; conditions: K562, 72 h
[27] = system: MT4; experiment: Cytostatic activity against human MT4 cells after 5 days by SRB assay; type: functional; conditions: MT4, 120 h
[28] = system: L1210; experiment: Cytotoxicity against mouse L1210 cells after 3 days by MTT assay; type: functional, cell-based; conditions: L1210, 72 h
[29] = Cytotoxicity against human NCI-H146 cells after 3 days by MTT assay; type: functional, cell-based; conditions: NCI-H146, 72 h
[30] = Cytotoxicity against mouse P388D1 cells after 3 days by MTT assay; type: functional, cell-based; conditions: P388D1, 72 h
[31] = system: K562; experiment: Cytotoxicity against human paclitaxel resistant K562 cells after 3 days by MTT assay; type: functional, cell-based; conditions: K562, 72 h
[32] = system: HL-60; experiment: Cytotoxicity against human HL60 cells after 3 days by XTT assay; type: functional, cell-based; conditions: HL-60, 72 h; how it was run: as §2
[33] = system: BV-173; experiment: Cytotoxicity against human BV173 cells after 3 days by MTT assay; type: functional, cell-based; conditions: BV-173, 72 h
[34] = system: LNCaP; experiment: Cytotoxicity against human LNCAP cells after 3 days by MTT assay; type: functional, cell-based; conditions: 72 h
[35] = system: SK-N-AS; experiment: Cytotoxicity against human SK-N-AS cells after 3 days by MTT assay; type: functional, cell-based; conditions: 72 h
[36] = system: PC-3; experiment: Cytostatic activity against human PC3 cells after 5 days by SRB assay; type: functional; conditions: PC-3, 120 h; how it was run: as §1
[37] = system: BT-549; experiment: Cytotoxicity against human BT549 cells after 3 days by MTT assay; type: functional, cell-based; conditions: BT-549, 72 h
[38] = system: SK-MEL-2; experiment: Cytotoxicity against human SK-MEL-2 cells after 3 days by MTT assay; type: functional, cell-based; conditions: SK-MEL-2, 72 h
[39] = system: DU-145; experiment: Cytostatic activity against human DU145 cells after 5 days by SRB assay; type: functional; conditions: DU-145, 120 h; how it was run: as §1
[40] = system: HCT-15; experiment: Cytostatic activity against human HCT15 cells after 5 days by SRB assay; type: functional; conditions: HCT-15, 120 h; how it was run: as §1

Sequence of Adenosine kinase (P55263 whole entry): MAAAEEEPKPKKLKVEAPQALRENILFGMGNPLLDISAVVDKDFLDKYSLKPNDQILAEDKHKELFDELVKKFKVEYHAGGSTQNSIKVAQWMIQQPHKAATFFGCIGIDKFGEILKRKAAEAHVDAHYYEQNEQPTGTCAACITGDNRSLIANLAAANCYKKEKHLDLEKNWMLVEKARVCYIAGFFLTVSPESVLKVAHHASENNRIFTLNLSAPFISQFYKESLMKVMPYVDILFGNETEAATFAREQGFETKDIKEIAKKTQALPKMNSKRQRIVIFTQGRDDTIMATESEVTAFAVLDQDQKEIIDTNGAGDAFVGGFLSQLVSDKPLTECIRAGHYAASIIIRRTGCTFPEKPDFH

IC50 [1] [nM] | IC50 [9] [nM] | GI50 [14] [nM] | Compound | IC50 [3] [nM] | IC50 [4] [nM] | IC50 [5] [nM] | IC50 [6] [nM] | IC50 [7] [nM] | IC50 [8] [nM] | IC50 [10] [nM] | IC50 [11] [nM] | IC50 [12] [nM] | GI50 [13] [nM] | IC50 [16] [nM] | IC50 [17] [nM] | IC50 [18] [nM] | IC50 [19] [nM] | IC50 [20] [nM] | IC50 [21] [nM] | IC50 [22] [nM] | further results
91000 |  |  | Nc1ncnc2c1c(-c1ccsc1)cn2[C@@H]1O[C@H](COP(=O)(O)OP(=O)(O)OP(=O)(O)O)[C@@H](O)[C@H]1O |  |  |  |  |  |  |  |  |  |  |  |  |  |  |  |  |  | 
148000 |  |  | Nc1ncnc2c1c(-c1ccco1)cn2[C@@H]1O[C@H](COP(=O)(O)OP(=O)(O)OP(=O)(O)O)[C@@H](O)[C@H]1O |  |  |  |  |  |  |  |  |  |  |  |  |  |  |  |  |  | 
 | 50 | 970 | Nc1ncnc2c1c(-c1cn[nH]c1)cn2[C@@H]1O[C@H](CO)[C@@H](O)[C@H]1O | > 10000 | > 10000 | > 10000 | > 10000 | 185 | 141 | > 10000 | > 10000 | 396 | 12 | > 10000 | 104 | 560 | > 10000 | 538 | 136 | 7740 | GI50 [2]: 50 nM; IC50 [15]: > 10000 nM; GI50 [23]: 144 nM; IC50 [24]: 220 nM; GI50 [25]: 192 nM; IC50 [26]: 9830 nM; GI50 [27]: 110 nM; IC50 [28]: 258 nM; IC50 [29]: > 10000 nM; IC50 [30]: 93 nM; IC50 [31]: 92 nM; IC50 [32]: > 25000 nM; IC50 [33]: 9780 nM; IC50 [34]: 9550 nM; IC50 [35]: > 10000 nM; GI50 [36]: 14 nM; IC50 [37]: 108 nM; IC50 [38]: > 10000 nM
 | > 5000 | 7 | Nc1ncnc2c1c(-c1ccsc1)cn2[C@@H]1O[C@H](CO)[C@@H](O)[C@H]1O | 82 | > 10000 | > 10000 | > 10000 | 124 | 110 | > 10000 | 7250 | 225 | 50 | 194 | 110 | 110 | > 10000 | 8290 | 184 | 76 | GI50 [2]: 28 nM; IC50 [15]: 525 nM; GI50 [23]: 73 nM; IC50 [24]: 60 nM; GI50 [25]: 16 nM; IC50 [26]: 67 nM; GI50 [27]: 124 nM; IC50 [28]: 199 nM; IC50 [29]: > 10000 nM; IC50 [30]: 76 nM; IC50 [31]: 93 nM; IC50 [32]: 6620 nM; GI50 [39]: 97 nM; IC50 [33]: 29 nM; IC50 [34]: 68 nM; IC50 [35]: > 10000 nM; GI50 [36]: 1320 nM; IC50 [37]: 120 nM; IC50 [38]: > 10000 nM
93000 |  |  | Nc1ncnc2c1ccn2[C@@H]1O[C@H](COP(=O)(O)OP(=O)(O)OP(=O)(O)O)[C@@H](O)[C@H]1O [TUBERCIDIN TRIPHOSPHATE] |  |  |  |  |  |  |  |  |  |  |  |  |  |  |  |  |  | 
 |  |  | Nc1nc(Cl)nc2c1ncn2[C@H]1C[C@H](O)[C@@H](CO)O1 [CLADRIBINE] | > 10000 | > 10000 | 848 | > 10000 | > 10000 | 9320 | 8280 | 2350 | 131 |  | 9430 | 352 |  | > 10000 | 9070 | 9440 | 165 | IC50 [26]: 7690 nM; IC50 [28]: 393 nM; IC50 [29]: > 10000 nM; IC50 [30]: 285 nM; IC50 [31]: 170 nM; IC50 [33]: 0.8 nM; IC50 [34]: > 10000 nM; IC50 [35]: > 10000 nM; IC50 [37]: 123 nM; IC50 [38]: > 10000 nM
54000 |  |  | Nc1ncnc2c1c(-c1cccs1)cn2[C@@H]1O[C@H](COP(=O)(O)OP(=O)(O)OP(=O)(O)O)[C@@H](O)[C@H]1O |  |  |  |  |  |  |  |  |  |  |  |  |  |  |  |  |  | 
 | > 2000 | 48 | Nc1ncnc2c1c(-c1ccco1)cn2[C@@H]1O[C@H](CO)[C@@H](O)[C@H]1O |  |  |  |  |  |  |  |  |  | 17 |  |  | 100 |  |  |  |  | GI50 [40]: 3 nM; GI50 [23]: 294 nM; IC50 [24]: 50 nM; GI50 [25]: 35 nM; GI50 [27]: 86 nM; IC50 [32]: 11600 nM; GI50 [39]: 19 nM; GI50 [36]: 4 nM
